# In ChEMBL document CHEMBL4673246, “Directing Drugs to Bugs: Antibiotic-Carbohydrate Conjugates Targeting Biofilm-Associated Lectins of Pseudomonas aeruginosa” (J Med Chem, 2020):
# Tests used:
# [1] = system: Escherichia coli; experiment: Antibacterial activity against Escherichia coli K-12 MG1655 assessed as growth inhibition after 18 to 20 hrs by broth microdilution assay; format: functional; conditions: time 18-20 hrs
# How it was run: (§1)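 Overnight LB-agar colonies suspended to OD600 0.08–0.13, diluted 1:100; final inoculum 5 × 10^5 CFU/mL. 37 °C, 18–20 h, humid. MIC = lowest concentration without visible growth; range from at least three independent experiments.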
# [2] = Half life in human plasma at 40 uM measured up to 150 mins by LC-MS/MS analysis; format: ADME, cell-free
# [3] = system: Staphylococcus carnosus; experiment: Antibacterial activity against Staphylococcus carnosus DSM 20501 assessed as growth inhibition after 18 to 20 hrs by broth microdilution assay; format: functional; conditions: time 18-20 hrs; how it was run: as §1
# [4] = system: Pseudomonas aeruginosa; experiment: Antibacterial activity against Pseudomonas aeruginosa PAO1 assessed as growth inhibition after 18 to 20 hrs in presence of PMBN by broth microdilution assay; format: functional; conditions: time 18-20 hrs
# How it was run: (§2)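 Broth microdilution per EUCAST guidelines in Müller-Hinton broth II (Ca2+/Mg2+ supplemented, pH 7.3). Colonies from overnight LB-agar plates were suspended to OD600 0.08–0.13, diluted 1:100, final inoculum 5 × 10^5 CFU/mL. PMBN at 2 μg/mL was added to the inoculum where indicated. Incubation 37 °C, 18–20 h. MIC was the lowest concentration with no visible growth. At least three independent experiments.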
# [5] = Cytotoxicity against HEK293 cells assessed as growth inhibition at 100 uM after 48 hrs by MTT assay relative to control; format: cell-based; conditions: human, read-out: GI
# How it was run: (§3)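 MTT assay: HEK293 or A549 cells seeded at 2 × 10^5 per well. Compounds (final DMSO 1%) were added 24 h after seeding. Living cell mass was read after 48 h.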
# [6] = system: Pseudomonas aeruginosa; experiment: Antibacterial activity against Pseudomonas aeruginosa PAO1 assessed as growth inhibition after 18 to 20 hrs by broth microdilution assay; format: functional; conditions: time 18-20 hrs; how it was run: as §1
# [7] = Clearance in mouse liver microsomes; format: ADME, Microsome
# [8] = Cytotoxicity against human A549 cells assessed as growth inhibition at 100 uM after 48 hrs by MTT assay relative to control; format: cell-based; conditions: read-out: GI; how it was run: as §3
# [9] = system: Pseudomonas aeruginosa; experiment: Antibacterial activity against Pseudomonas aeruginosa PA14 assessed as growth inhibition after 18 to 20 hrs in presence of PMBN by broth microdilution assay; format: functional; conditions: time 18-20 hrs
# How it was run: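 Cation-supplemented Mueller-Hinton broth II; final inoculum 5 × 10^5 CFU/mL. Incubated at 37 °C for 18–20 h. MIC read visually as the lowest concentration without growth; at least three independent experiments.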
# [10] = Protein binding in human plasma at 1 uM measured up to 6 hrs by LC-MS/MS analysis; format: ADME, cell-free
# How it was run: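 Rapid equilibrium dialysis: human plasma diluted with PBS pH 7.4 on one side, PBS on the other, compound at 1 μM final. Shaken at 37 °C for 6 h. Sampled at 0, 5 and 6 h and quantified by LC-MS/MS. Binding calculated from the concentration difference between chambers. Warfarin as control.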
# [11] = Clearance in human liver microsomes; format: ADME, Microsome
# [12] = Inhibition of Pseudomonas aeruginosa ATCC 33347 LecA expressed in Escherichia coli BL21(DE3) cells incubated for 30 to 60 mins by (N-(fluorescein-5-yl)-N'-(beta-D-(m-aminophenyl)-galactopyranosyl)thiocarbamide) reporter based fluorescence polarization assay
# How it was run: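 LecA at 40 μM with 20 nM fluorescein-galactoside reporter in TBS/Ca. Test compound serial dilutions in 30% DMSO co-solvent, triplicate. Incubation 30–60 min at room temperature, then fluorescence polarization read (ex 485, em 535 nm), blank-corrected for LecA alone. Four-parameter fit with plateaus fixed by the p-nitrophenyl β-D-galactoside control. At least three independent plates.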
# [13] = system: Pseudomonas aeruginosa; experiment: Antibacterial activity against Pseudomonas aeruginosa PA14 assessed as growth inhibition after 18 to 20 hrs by broth microdilution assay; format: functional; conditions: time 18-20 hrs; how it was run: as §1
# [14] = system: Pseudomonas aeruginosa; experiment: Antibacterial activity against Pseudomonas aeruginosa PA14 harboring LecA deletion mutant assessed as growth inhibition after 18 to 20 hrs by broth microdilution assay; format: functional; conditions: time 18-20 hrs; how it was run: as §1
# [15] = system: Pseudomonas aeruginosa; experiment: Antibacterial activity against Pseudomonas aeruginosa PA14 harboring LecB deletion mutant assessed as growth inhibition after 18 to 20 hrs by broth microdilution assay; format: functional; conditions: time 18-20 hrs; how it was run: as §1
# [16] = system: Escherichia coli; experiment: Antibacterial activity against Escherichia coli DSM 1116 assessed as growth inhibition after 18 to 20 hrs by broth microdilution assay; format: functional; conditions: time 18-20 hrs
# How it was run: as §2, with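 “7.3). Test range 128 to 0.125 μg/mL, from DMSO stocks.” for “7.3).”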
# [17] = Inhibition of Pseudomonas aeruginosa PA14 LecB expressed in Escherichia coli BL21(DE3) cells incubated for 4 to 8 hrs by (N-(fluorescein-5-yl)-N'-(alpha-L-fucopyranosyl ethylene)thiocarbamide) reporter based fluorescence polarization assay
# [18] = Inhibition of Pseudomonas aeruginosa PAO1 LecB expressed in Escherichia coli BL21(DE3) cells incubated for 4 to 8 hrs by (N-(fluorescein-5-yl)-N'-(alpha-L-fucopyranosyl ethylene)thiocarbamide) reporter based fluorescence polarization assay
# [19] = target: DNA gyrase (Escherichia coli, UniProt P0AES4+P0AES6); experiment: Inhibition of Escherichia coli DNA gyrase using relaxed PBR322 plasmid DNA as substrate incubated for 30 mins by ethidium bromide staining based agarose gel electrophoresis method; format: protein-complex assay
# How it was run: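 E. coli gyrase supercoiling kit. Relaxed pBR322 plus 1 U gyrase per reaction, compound serially diluted in 5% DMSO; 30 min at 37 °C. Stopped with STE buffer and CHCl3/isoamyl alcohol; 1% agarose gel, ethidium bromide stain. Supercoiled band intensity fitted with a four-parameter model, bottom fixed at 0, for IC50; at least three experiments.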
# [20] = system: Pseudomonas aeruginosa; experiment: Potency index ratio of Me-alpha-D-Gal IC50 to test compound IC50 for Inhibition of Pseudomonas aeruginosa ATCC 33347 LecA expressed in Escherichia coli BL21(DE3) cells
# [21] = system: Pseudomonas aeruginosa; experiment: Potency index ratio of pNP-beta-D-Gal IC50 to test compound IC50 for Inhibition of Pseudomonas aeruginosa ATCC 33347 LecA expressed in Escherichia coli BL21(DE3) cells
Structure (SMILES),MIC [1] [µg/mL],MIC [3] [µg/mL],MIC [4] [µg/mL],MIC [6] [µg/mL],MIC [9] [µg/mL],IC50 [12] [µM],MIC [13] [µg/mL],MIC [14] [µg/mL],MIC [15] [µg/mL],MIC [16] [µg/mL],other results
O=C(Cn1cc(CN2CCN(c3cc4c(cc3F)c(=O)c(C(=O)O)cn4C3CC3)CC2)nn1)Nc1ccc(S[C@@H]2O[C@H](CO)[C@H](O)[C@H](O)[C@H]2O)cc1,2,32,4,16,4,30.4,–,–,–,–,"half-life at […], 40 µM [2]: > 2.5 h; inhibition at 48 h, 100 µM [5]: 8%; microsomal CLint [7]: 10 µL/min/mg; inhibition at 48 h, 100 µM [8]: 5%; PPB [10]: 69%; microsomal CLint [11]: 10 µL/min/mg"
O=C(CCCn1cc(CN2CCN(c3cc4c(cc3F)c(=O)c(C(=O)O)cn4C3CC3)CC2)nn1)Nc1ccc(S[C@@H]2O[C@H](CO)[C@H](O)[C@H](O)[C@H]2O)cc1,1,–,4,16,4,27.3,8,8,8,2,–
O=C(CCn1cc(CN2CCN(c3cc4c(cc3F)c(=O)c(C(=O)O)cn4C3CC3)CC2)nn1)Nc1ccc(S[C@@H]2O[C@H](CO)[C@H](O)[C@H](O)[C@H]2O)cc1,2,32,4,16,8,32.2,8,8,8,–,–
C[C@@H]1O[C@H](CNS(=O)(=O)c2ccc(CCn3cc(CN4CCN(c5cc6c(cc5F)c(=O)c(C(=O)O)cn6C5CC5)CC4)nn3)s2)[C@@H](O)[C@H](O)[C@@H]1O,8,≥ 64,32,≥ 64,64,–,64,≥ 64,64,16,"IC50 [17]: 2.24 µM; half-life at […], 40 µM [2]: > 2.5 h; inhibition at 48 h, 100 µM [5]: 11%; microsomal CLint [7]: 10 µL/min/mg; inhibition at 48 h, 100 µM [8]: -9%; IC50 [18]: 2.37 µM; PPB [10]: 75%; microsomal CLint [11]: 15 µL/min/mg"
O=[N+]([O-])c1ccc(O[C@@H]2O[C@H](CO)[C@H](O)[C@H](O)[C@H]2O)cc1,–,–,–,–,–,52.7,–,–,–,–,–
C[C@@H]1O[C@H](CNS(=O)(=O)c2ccc(CCn3cc(CCN4CCN(c5cc6c(cc5F)c(=O)c(C(=O)O)cn6C5CC5)CC4)nn3)s2)[C@@H](O)[C@H](O)[C@@H]1O,16,≥ 64,≥ 64,–,64,–,–,–,–,32,IC50 [17]: 1 µM; IC50 [18]: 2.53 µM
C#CCN1CCN(c2cc3c(cc2F)c(=O)c(C(=O)O)cn3C2CC2)CC1,–,–,1,4,0.025,–,2,–,–,–,IC50 [19]: 0.7 µM
[N-]=[N+]=NCC(=O)Nc1ccc(S[C@@H]2O[C@H](CO)[C@H](O)[C@H](O)[C@H]2O)cc1,–,–,–,–,–,31.7,–,–,–,–,Ratio IC50 [20]: < 3; Ratio IC50 [21]: < 2
[N-]=[N+]=NCCC(=O)Nc1ccc(S[C@@H]2O[C@H](CO)[C@H](O)[C@H](O)[C@H]2O)cc1,–,–,–,–,–,30.9,–,–,–,–,Ratio IC50 [20]: < 3; Ratio IC50 [21]: < 2
O=C(CCn1cc(CCN2CCN(c3cc4c(cc3F)c(=O)c(C(=O)O)cn4C3CC3)CC2)nn1)Nc1ccc(S[C@@H]2O[C@H](CO)[C@H](O)[C@H](O)[C@H]2O)cc1,16,> 64,32,> 64,32,28,> 64,> 64,> 64,–,–
O=C(Cn1cc(CCN2CCN(c3cc4c(cc3F)c(=O)c(C(=O)O)cn4C3CC3)CC2)nn1)Nc1ccc(S[C@@H]2O[C@H](CO)[C@H](O)[C@H](O)[C@H]2O)cc1,8,64,32,> 64,16,21.6,≥ 64,≥ 64,≥ 64,–,–
CO[C@H]1O[C@H](CO)[C@H](O)[C@H](O)[C@H]1O,–,–,–,–,–,71.7,–,–,–,–,–
C[C@@H]1O[C@H](CNS(=O)(=O)c2ccc(CCN=[N+]=[N-])s2)[C@@H](O)[C@H](O)[C@@H]1O,–,–,–,–,–,–,–,–,–,–,IC50 [17]: 1.87 µM; IC50 [18]: 3.91 µM
O=C(CCCCn1cc(CCN2CCN(c3cc4c(cc3F)c(=O)c(C(=O)O)cn4C3CC3)CC2)nn1)Nc1ccc(S[C@@H]2O[C@H](CO)[C@H](O)[C@H](O)[C@H]2O)cc1,16,≥ 64,32,> 64,32,26.2,> 64,> 64,> 64,4,–
[N-]=[N+]=NCCCC(=O)Nc1ccc(S[C@@H]2O[C@H](CO)[C@H](O)[C@H](O)[C@H]2O)cc1,–,–,–,–,–,31.1,–,–,–,–,Ratio IC50 [20]: < 3; Ratio IC50 [21]: < 2
O=C(CCCn1cc(CCN2CCN(c3cc4c(cc3F)c(=O)c(C(=O)O)cn4C3CC3)CC2)nn1)Nc1ccc(S[C@@H]2O[C@H](CO)[C@H](O)[C@H](O)[C@H]2O)cc1,16,64,32,> 64,32,29.3,> 64,> 64,> 64,4,–
O=C(O)c1cn(C2CC2)c2cc(N3CCNCC3)c(F)cc2c1=O [CIPROFLOXACIN],< 0.125,< 0.125,–,–,–,–,–,0.05,0.05,< 0.125,"inhibition at 48 h, 100 µM [5]: 48%; inhibition at 48 h, 100 µM [8]: 18%"
O=C(CCCCn1cc(CN2CCN(c3cc4c(cc3F)c(=O)c(C(=O)O)cn4C3CC3)CC2)nn1)Nc1ccc(S[C@@H]2O[C@H](CO)[C@H](O)[C@H](O)[C@H]2O)cc1,2,–,8,32,2,28.3,–,–,–,4,–
[N-]=[N+]=NCCCCC(=O)Nc1ccc(S[C@@H]2O[C@H](CO)[C@H](O)[C@H](O)[C@H]2O)cc1,–,–,–,–,–,29.9,–,–,–,–,Ratio IC50 [20]: < 3; Ratio IC50 [21]: < 2
